# FGF22 binding: binders of recombinant human FGF22 by thermal shift | Q9HCT0 | SYPRO orange fluorescence; percent of sucrose octasulfate shift, DMSO zero | activity (Tm shift, normalised), % at 9.99 µM | hit rate 1.5% among 340,000 | AID 651658;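 active = mean Tm shift, scaled 0 neutral to 100 positive control, at about 1.3% or above, every replicate too, limit read from the data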
# Target sequence (Q9HCT0 whole entry, looked up): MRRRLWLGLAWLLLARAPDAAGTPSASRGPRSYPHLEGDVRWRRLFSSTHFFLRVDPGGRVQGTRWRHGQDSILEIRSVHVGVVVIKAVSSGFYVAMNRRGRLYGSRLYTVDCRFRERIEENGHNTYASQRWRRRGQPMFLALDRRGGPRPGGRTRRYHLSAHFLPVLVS
# FID counter: displaces DNA intercalator in HCV helicase counter-screen. inhibition, % at 7.9 µM. hit rate 0.17% among 290,000. AID 1845. DNA fluorescent intercalator displacement, fluorescence; in the data active = inhibition above about 37%;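 note: 0% = vehicle and 100% = reference compound; higher means more ethidium bromide displaced from hairpin DNA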
# NR3A LBD binder: modulates the human NR3A ligand-binding domain; NR3A LBD differential scanning fluorimetry, Tm shift; 0% = protein alone, 100% = glycine-bound protein; Tm shift relative to glycine control, % at 25 µM; hit rate 2.5% among 340,000;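 active = melting temperature shift of at least 10% of the positive control shift, at one fixed dose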
# EBNA-1 inh: blocks EBNA-1 binding to DNA. EBNA-1 DNA binding, fluorescence polarization. inhibition, % at 14.8 µM. hit rate 0.34% among 300,000; in the data active = inhibition above about 28%
# ZTA counter: ZTA (EBV) inhibition in EBNA-1 counter-screen. P03206. ZTA-DNA binding, fluorescence polarization. inhibition, % at 11 µM. hit rate 0.15% among 320,000; in the data active = inhibition above about 33%
# Target sequence (P03206 whole entry, looked up): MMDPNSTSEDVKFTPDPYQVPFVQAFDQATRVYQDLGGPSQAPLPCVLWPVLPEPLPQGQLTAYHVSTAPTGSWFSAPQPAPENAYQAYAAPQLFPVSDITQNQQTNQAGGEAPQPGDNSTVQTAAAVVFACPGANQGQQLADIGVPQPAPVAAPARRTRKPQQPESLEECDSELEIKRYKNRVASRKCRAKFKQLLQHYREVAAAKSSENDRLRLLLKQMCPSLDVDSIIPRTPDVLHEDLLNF
# HCV NS3 hel inh: HCV NS3 helicase inhibition. NS3 helicase DNA unwinding, Cy5 molecular beacon fluorescence. AID 1800. inhibition, % at 10.9 µM. hit rate 0.56% among 290,000;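 active = inhibition above the mean of all tested compounds plus 3 SD, set per campaign, cut at about 35% in these data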;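 note: 0% = DMSO wells and 100% = thioflavine S control wells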
#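 System: HCV NS3 helicase fragment; control set: DMSO and thioflavine S; technique: Cy5 fluorescence at 0 and 60 min, beacon hairpin quenching; reagent: beacon DNA duplex substrate plus ATP; replicates: singlicate; schedule: 1 h reaction at 25 °C, ATP-initiated; medium: MOPS buffer pH 6.5 with MgCl2, DTT, Tween20, BSA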
# * marks the source's active call; other numbers are inactive results; . = no result shown. This is a sample that favours compounds with a hit; in the whole collection about 3.6% have one here.
SMILES,FGF22 binding,FID counter,NR3A LBD binder,EBNA-1 inh,ZTA counter,HCV NS3 hel inh
COc1cc(/C=C2\SC(=Nc3ccc(O)cc3)NC2=O)cc(OC)c1O,0.1,-2.7,12.6*,-5.8,-14.8,-6.3
O=C(NCCc1ccc(Cl)cc1)C(=O)c1c[nH]c2ccccc12,0.1,-1.1,-25.4,13.9,-0.5,-1.8
FC(F)(F)c1cc(-c2ccco2)nc(NCc2ccccc2)n1,.,-7.5,-5.0,1.1,5.9,21.2
Cc1cc(NC(=O)CN2C(=O)NC(CC(C)C)C2=O)ccc1Br (stereo unspecified),0.0,.,28.9*,.,-6.0,.
Cc1ccc(NC(=O)CCNC(=O)c2ccccc2)cc1F,-0.1,-10.5,-12.2,10.9,-10.2,-8.7
C[C@@H]1CN([C@@H](C)CO)C(=O)Cc2cc(NC(=O)c3ccncc3)ccc2O[C@H]1CN(C)Cc1ccc2c(c1)OCO2,0.1,.,.,.,.,.
Nc1c(-c2ccccc2)cnc2c(-c3ccccc3)cnn12,0.0,-1.0,-6.2,2.2,15.5,9.5
CCOCc1nnc(NC(=O)c2cc(C(=O)OC)cc([N+](=O)[O-])c2)s1,43.2*,-2.2,2.6,-0.5,-7.8,5.0
C/C(=N\NC(=O)C1(C)CC1(Br)Br)c1cccc(NC(=O)c2ccc(C)o2)c1 (stereo unspecified),0.0,-33.5,11.1*,5.6,3.8,-3.3
Cc1ccc(-c2nc(SCC(=O)Nc3cc(S(=O)(=O)N4CCCCC4)ccc3Cl)n[nH]2)cc1,.,-21.4,11.8*,9.4,-0.3,-9.8
CCC(CC)c1nn2c(N)c(/C=C3\C=Nc4ccccc43)c(=O)nc2s1,-0.2,-0.9,11.1*,0.7,-17.8,11.1
Cc1ccc(S(=O)(=O)N2CC[C@@H]3[C@H]2c2cc(C#Cc4cccnc4)ccc2N(C)[C@H]3CO)cc1,-0.2,.,.,.,.,.
CC(C)(C)[S@@](=O)N1Cc2cc(C(=O)NC3CCCCC3)nc(-c3cccc(Br)c3)c2[C@H]1CCO,0.0,.,.,.,.,.
O=c1c2ccccc2nc(COc2ccccc2)n1/N=C/c1c[nH]c2ccccc12,-0.1,6.9,25.0*,19.5,-10.4,-4.5
CCCNC(=O)CCCCn1c(=S)[nH]c2c([nH]c3ccc(OC)cc32)c1=O,42.9*,-7.7,1.5,0.7,4.0,-9.6
COCCNC(=O)C[C@H]1C[C@@H]2c3cc(NC(=O)NC4CCCCC4)ccc3O[C@@H]2[C@@H](CO)O1,0.0,.,.,.,.,.
Cc1ccc(NS(=O)(=O)c2ccc(Cl)c(C(=O)Nc3ccccc3-c3nc4ccccc4[nH]3)c2)cc1C,.,6.2,34.5*,19.9,7.0,-1.0
C[C@H]1CN([C@@H](C)CO)C(=O)Cc2cc(NS(=O)(=O)c3ccccc3)ccc2O[C@@H]1CN(C)CC1CCCCC1,0.6,.,.,.,.,.
CC(C)(C)OC(=O)N1CCC[C@H]1C(=O)N/N=C/c1cccc2cccnc12,0.1,-23.2,13.9*,7.5,6.3,6.7
Cc1ccc(SCCC(=O)Nc2ccccc2Br)cc1,42.9*,-21.5,1.4,5.0,2.2,-20.7
COc1ccccc1Nc1ncnc2c1cnn2-c1cccc(C)c1,.,-7.7,0.5,-5.3,10.3,15.3
Cc1ccc(OCC(=O)Nc2cc(NC(=O)COc3ccc(C)cc3)cc(C(=O)O)c2)cc1,0.1,-15.2,0.5,0.8,7.7,18.9
C[C@H](CO)N1C[C@H](C)[C@H](CN(C)C(=O)Nc2ccc(F)cc2)OCCCC[C@H](C)Oc2ccc(NS(C)(=O)=O)cc2C1=O,-0.1,.,.,.,.,.
O=C(N/N=C/c1ccncc1)c1cc(-c2ccc(Br)s2)[nH]n1,-0.4,-16.9,17.4*,2.3,-3.0,-1.3
COc1cccc(-c2csc(NC(=O)C3CC3)n2)c1,0.0,-4.8,19.8*,-0.7,-4.1,-8.2
SMILES,FGF22 binding,FID counter,NR3A LBD binder,EBNA-1 inh,ZTA counter,HCV NS3 hel inh
O=C(NC1=NCCS1)c1ccccc1OCc1ccccc1Cl,43.9*,-10.3,0.5,-9.9,3.9,35.6
CCOc1ccc(C(=O)Nc2cccc([N+](=O)[O-])c2)cc1Br,0.0,8.1,27.0*,11.3,12.6,-4.4
Cc1ccc(-n2c(SCC(=O)Nc3cc(S(=O)(=O)N4CCOCC4)ccc3Cl)nc3ccccc3c2=O)cc1,-0.2,0.1,10.2*,-3.8,-18.2,-0.3
Cc1ccc(C(=O)c2cc3ccccc3o2)cc1[N+](=O)[O-],43.0*,0.6,2.0,-1.2,-7.1,-1.0
Cc1cc(C(=O)Nn2c(C)nc3ccccc3c2=O)ccc1[N+](=O)[O-],0.4,3.7,-0.6,-1.3,-1.3,1.7
COc1ccc(CN(C)C[C@H]2Oc3ccc(NC(=O)NC(C)C)cc3C(=O)N([C@@H](C)CO)C[C@H]2C)cc1,-0.1,.,.,.,.,.
CCOC(=O)C(/C(C)=N/NC(=O)C1CC1c1ccccc1)C(C)C (stereo unspecified),.,-3.1,15.9*,-0.4,0.0,-1.0
CNC[C@@H]1Oc2c(NC(=O)c3cnccn3)cccc2C(=O)N([C@H](C)CO)C[C@@H]1C,0.0,.,.,.,.,.
C[C@H](CO)N1C[C@H](C)[C@@H](CN(C)Cc2ccccc2)Oc2ccc(NC(=O)CCC(F)(F)F)cc2C1=O,0.2,.,.,.,.,.
COc1ccc(-c2csc(NC(=S)NC(=O)c3cccs3)n2)cc1OC,0.3,-12.2,10.1*,.,.,-6.4
Cc1cc(NC(=O)Nc2cccc(C(F)(F)F)c2)no1,.,0.2,589.1*,-0.8,-2.8,7.7
CCN(C[C@H]1N[C@@](C)(C(=O)OC)[C@H]2C(=O)N(C)C(=O)[C@@H]12)C(=O)COC,43.0*,.,-0.5,.,.,.
C[C@H](CO)N1C[C@H](C)[C@@H](CN(C)S(=O)(=O)c2ccccc2)OCCCC[C@H](C)Oc2ccc(NC(=O)c3ccccc3)cc2C1=O,-0.3,.,.,.,.,.
COc1ccc(-c2cc(C(=O)N(C)Cc3nc4ccccc4c(=O)[nH]3)c3ccccc3n2)cc1OC,44.4*,.,-1.7,.,.,.
C[C@H]1CN([C@@H](C)CO)C(=O)c2cc(NS(=O)(=O)c3ccc(F)cc3)ccc2O[C@@H]1CN(C)Cc1ccc(-c2ccccc2)cc1,-0.8,.,.,.,.,.
C[C@H](CO)N1C[C@H](C)[C@H](CN(C)Cc2ccccc2)OCCCC[C@H](C)Oc2ccc(NC(=O)Nc3ccccc3)cc2C1=O,-0.2,.,.,.,.,.
Cc1noc2ncnc(Oc3ccc(Cl)cc3Cl)c12,43.6*,-1.4,-1.2,-0.7,-1.3,2.5
O=C(O)CCCn1cc(NC(=O)COc2ccc([N+](=O)[O-])cc2)cn1,42.9*,-1.6,2.2,-4.7,1.9,5.5
O=C(c1ccccn1)N1CC2(C1)[C@@H](c1ccccc1)[C@@H](CO)N2Cc1ccc(F)cc1,-0.2,.,.,.,.,.
C/C(=N/NS(=O)(=O)c1ccc(C)cc1C)c1ccc2c(c1)OCO2,0.1,-20.5,0.1,-0.9,8.6,7.7
O=C(CCN1C(=O)c2ccccc2C1=O)NCc1ccco1,0.1,-1.8,-3.9,5.8,-8.8,6.5
Cc1cc(CSc2ccccc2)ccc1NC(=O)c1ccc(C)c([N+](=O)[O-])c1,43.4*,6.4,-4.0,0.2,-1.9,15.6
